Measurements published in ChEMBL document CHEMBL4007461, “Synthesis, Antiviral Potency, in Vitro ADMET, and X-ray Structure of Potent CD4 Mimics as Entry Inhibitors That Target the Phe43 Cavity of HIV-1 gp120” (J Med Chem, 2017).
Activity calls are given as the source filed them. The calls are words filed in the database; no cut-off is given here.

Experiments:
[1] = system: Vesicular stomatitis virus; test: Antiviral activity against G-glycoprotein expressing VSV; type: functional
How it was run: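 VSV-G pseudovirus made in HEK293T cells from pVPack-VSV-G, MLV gag-pol pVPack-GP and pFB-luc plasmids. Virus was preincubated 30 min with graded compound concentrations, then added to U87-CD4-CXCR4 cells (1 x 10^4/well, plated overnight).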

[2] = system: Human immunodeficiency virus 1; test: microbe, parasite or virus in culture; details: Human immunodeficiency virus 1, subtype A/E CRF01_AE clone 269
[3] = system: Human immunodeficiency virus 1; test: microbe, parasite or virus in culture; details: Human immunodeficiency virus 1, subtype C CAP210.2.00.E8
[4] = system: Human immunodeficiency virus 1; test: microbe, parasite or virus in culture; details: Human immunodeficiency virus 1, subtype C ZM109F.PB4
Cytochrome P450 2C9 = Cytochrome P450 2C9 (Homo sapiens, UniProt P11712); test: Inhibition of CYP2C9 in human liver microsomes using tolbutamide as substrate after 60 mins in presence of NADPH by LC-MS/MS analysis; type: ADME
Sequence of Cytochrome P450 2C9 (P11712 whole entry): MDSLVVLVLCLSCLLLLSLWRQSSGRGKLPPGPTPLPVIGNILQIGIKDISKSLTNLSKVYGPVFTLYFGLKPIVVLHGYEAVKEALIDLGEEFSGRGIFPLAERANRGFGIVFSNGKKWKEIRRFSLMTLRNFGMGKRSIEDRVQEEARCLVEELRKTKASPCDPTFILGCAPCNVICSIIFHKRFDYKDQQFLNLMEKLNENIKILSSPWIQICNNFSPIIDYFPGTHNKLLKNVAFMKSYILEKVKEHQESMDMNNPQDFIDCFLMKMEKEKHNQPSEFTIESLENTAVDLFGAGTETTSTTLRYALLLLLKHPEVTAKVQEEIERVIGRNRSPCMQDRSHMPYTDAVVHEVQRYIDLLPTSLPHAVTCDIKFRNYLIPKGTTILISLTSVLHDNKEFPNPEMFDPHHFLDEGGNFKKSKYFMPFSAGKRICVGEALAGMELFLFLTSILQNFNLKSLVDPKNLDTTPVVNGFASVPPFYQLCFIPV

TZM = test: Cytotoxicity against human TZM-bl cells incubated for 3 days by XTT assay; type: cell-based; details: tzm, 72 h
How it was run: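 TZM-bl cells, 1 x 10^4/well, cultured overnight at 37 °C. Compounds added at graded concentrations for three days.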

[5] = system: Human immunodeficiency virus 1; test: microbe, parasite or virus in culture; details: Human immunodeficiency virus 1, subtype C Du 172, clone 17
Cytochrome P450 3A4 = Cytochrome P450 3A4 (Homo sapiens, UniProt P08684); test: Inhibition of CYP3A4 in human liver microsomes using midazolam as substrate after 5 mins in presence of NADPH by LC-MS/MS analysis; type: ADME
Sequence of Cytochrome P450 3A4 (P08684 whole entry): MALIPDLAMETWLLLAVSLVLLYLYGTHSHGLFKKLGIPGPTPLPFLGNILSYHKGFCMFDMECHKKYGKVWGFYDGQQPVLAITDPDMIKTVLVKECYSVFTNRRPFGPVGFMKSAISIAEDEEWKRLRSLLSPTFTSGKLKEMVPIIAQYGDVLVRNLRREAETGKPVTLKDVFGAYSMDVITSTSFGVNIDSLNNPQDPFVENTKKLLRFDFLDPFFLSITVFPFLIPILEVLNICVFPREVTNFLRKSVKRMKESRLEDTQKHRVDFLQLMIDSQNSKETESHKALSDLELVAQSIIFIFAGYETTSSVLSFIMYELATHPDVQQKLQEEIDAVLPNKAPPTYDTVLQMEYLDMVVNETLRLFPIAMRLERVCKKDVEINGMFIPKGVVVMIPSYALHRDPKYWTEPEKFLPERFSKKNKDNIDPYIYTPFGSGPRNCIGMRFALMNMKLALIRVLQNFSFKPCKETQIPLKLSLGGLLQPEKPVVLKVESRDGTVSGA

MT2 = test: Cytotoxicity against human MT2 cells incubated for 4 days by XTT assay; type: cell-based; details: mt2, 96 h, 96 h
How it was run: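 Run alongside the MT-2 multicycle infection assay. Compound at graded concentrations mixed with an equal volume of MT-2 cells (10^5 cells/ml). Medium replaced next day and culture continued four days.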

[6] = system: Human immunodeficiency virus 1; test: Antiviral activity against ENV pseudotyped CCR5-tropic HIV1 subtype C 225925-2, clone 22; type: functional; details: Human immunodeficiency virus 1, subtype C 225925-2, clone 22
How it was run: (§1)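 Env-pseudotyped viruses made by co-transfecting HEK293T cells with an Env-deleted pSG3 backbone (8 µg) and an Env-expression plasmid (8 µg). Supernatants were harvested 2 days after transfection, filtered, titered and stored at −80 °C. They were used for single-cycle infection, and IC50 was taken from percent inhibition.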

[7] = system: Human immunodeficiency virus 1; test: microbe, parasite or virus in culture; details: Human immunodeficiency virus 1, subtype A/G CRF02_AG clone 263
[8] = system: Human immunodeficiency virus 1; test: Antiviral activity against ENV pseudotyped CCR5-tropic HIV1 p9014_01.TBI.4769; type: functional; details: Human immunodeficiency virus 1, p9014_01.TBI.4769; how it was run: as §1
[9] = system: Human immunodeficiency virus 1; test: Antiviral activity against ENV pseudotyped CCR5-tropic HIV1 p9021_14.B2.4571; type: functional; details: Human immunodeficiency virus 1, p9021_14.B2.4571
Cytochrome P450 2D6 = Cytochrome P450 2D6 (Homo sapiens, UniProt P10635); test: Inhibition of CYP2D6 in human liver microsomes using dextromethorphan as substrate after 5 mins in presence of NADPH by LC-MS/MS analysis; type: ADME
Sequence of Cytochrome P450 2D6 (P10635 whole entry): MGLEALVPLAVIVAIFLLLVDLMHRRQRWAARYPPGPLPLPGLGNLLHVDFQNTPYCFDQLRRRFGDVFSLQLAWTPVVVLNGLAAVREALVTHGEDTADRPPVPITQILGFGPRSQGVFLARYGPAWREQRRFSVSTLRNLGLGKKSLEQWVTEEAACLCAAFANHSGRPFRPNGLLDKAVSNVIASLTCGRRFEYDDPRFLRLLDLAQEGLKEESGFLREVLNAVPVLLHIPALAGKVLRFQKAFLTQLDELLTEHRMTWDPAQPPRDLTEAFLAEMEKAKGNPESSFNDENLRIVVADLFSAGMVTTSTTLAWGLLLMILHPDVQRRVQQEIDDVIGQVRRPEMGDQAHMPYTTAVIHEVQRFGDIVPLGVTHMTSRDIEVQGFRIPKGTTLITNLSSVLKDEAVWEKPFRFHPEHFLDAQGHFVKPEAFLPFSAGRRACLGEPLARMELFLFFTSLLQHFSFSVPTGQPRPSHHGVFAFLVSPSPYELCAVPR

[10] = system: Human immunodeficiency virus 1
[11] = system: Human immunodeficiency virus 1; test: Antiviral activity against ENV pseudotyped CCR5-tropic HIV1 p1054.TC4.1499; type: functional
[12] = system: Human immunodeficiency virus 1; test: microbe, parasite or virus in culture; details: Human immunodeficiency virus 1, subtype C 6055-2, clone 3
[13] = system: Human immunodeficiency virus 1; test: Antiviral activity against ENV pseudotyped CCR5-tropic HIV1 subtype D QA013.70I.ENV.M12; type: functional; details: Human immunodeficiency virus 1, subtype D QA013.70I.ENV.M12; how it was run: as §1
[14] = Unbound fraction in human plasma at 5 uM by LC-MS/MS based equilibrium dialysis; type: ADME, cell-free
[15] = system: Human immunodeficiency virus 1; test: microbe, parasite or virus in culture; details: Human immunodeficiency virus 1, subtype B p1058_11.B11.1550
[16] = system: Human immunodeficiency virus 1; test: microbe, parasite or virus in culture; details: Human immunodeficiency virus 1, subtype C QB099.391 M.ENV.B1
[17] = Inhibition of HIV1 HXB2 gp120-mediated cell to cell fusion using human MAGI-CCR5 cells as indicator cells and Env/Tat-expressing HL2/3 cells as effector cells preincubated with MAGI-CCR5 cells for 1 hr followed by HL2/3 cells addition by beta-galactosidase reporter gene assay; details: Human immunodeficiency virus 1, HXB2
[18] = system: Human immunodeficiency virus 1; remark: listed apart in the source
[19] = Apparent permeability from apical to basolateral side in human Caco2 cells at 10 uM at pH 7.4 by LC-MS/MS analysis; type: ADME, cell-based; details: Caco-2, pH 7.4
How it was run: (§2)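 Caco-2 cells, passage 40-60, seeded on Transwell inserts at 1 x 10^5 cells/cm2 and grown 20 days in DMEM. Monolayers equilibrated 40 min in HBSS. Donor: compound at 10 µM final, 1% DMSO, in HBSS pH 7.4 with lucifer yellow as integrity marker. Sampled at 120 min, A-B and B-A, in duplicate, by LC-MS/MS. Papp = (dQ/dt)/(C0 × A); efflux ratio = Papp(B-A)/Papp(A-B).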

[20] = Apparent permeability from basolateral to apical side in human Caco2 cells at 10 uM at pH 7.4 by LC-MS/MS analysis; type: ADME, cell-based; details: Caco-2, pH 7.4; how it was run: as §2
[21] = system: Human immunodeficiency virus 1; test: Antiviral activity against HIV1 3B infected in human MT2 cells assessed as inhibition of p24 antigen production pretreated with virus for 30 mins followed by 4 days incubation with cells by sandwich ELISA based multicycle infection assay; type: functional, cell-based
How it was run: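 MT-2 cells were infected with HIV-1 IIIB at 100 TCID50 and preincubated 30 min with graded compound concentrations. Medium was replaced next day. Supernatants were collected 4 days post-infection, lysed with equal volume 5% Triton X-100, and p24 was measured by sandwich ELISA. IC50 came from percent inhibition of p24.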

[22] = Inhibition of HIV1 reverse transcriptase by colorimetric assay; parameters: species or system Human immunodeficiency virus 1
How it was run: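 HIV-1 reverse transcriptase activity measured with a commercial colorimetric reverse transcriptase kit, following the maker's instructions.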

[23] = system: Human immunodeficiency virus 1; test: microbe, parasite or virus in culture; details: Human immunodeficiency virus 1, subtype D/A BF535.W6M.ENV.A1
Cytochrome P450 2C19 = Cytochrome P450 2C19 (Homo sapiens, UniProt P33261); test: Inhibition of CYP2C19 in human liver microsomes using mephenytoin as substrate after 60 mins in presence of NADPH by LC-MS/MS analysis; type: ADME
Sequence of Cytochrome P450 2C19 (P33261 whole entry): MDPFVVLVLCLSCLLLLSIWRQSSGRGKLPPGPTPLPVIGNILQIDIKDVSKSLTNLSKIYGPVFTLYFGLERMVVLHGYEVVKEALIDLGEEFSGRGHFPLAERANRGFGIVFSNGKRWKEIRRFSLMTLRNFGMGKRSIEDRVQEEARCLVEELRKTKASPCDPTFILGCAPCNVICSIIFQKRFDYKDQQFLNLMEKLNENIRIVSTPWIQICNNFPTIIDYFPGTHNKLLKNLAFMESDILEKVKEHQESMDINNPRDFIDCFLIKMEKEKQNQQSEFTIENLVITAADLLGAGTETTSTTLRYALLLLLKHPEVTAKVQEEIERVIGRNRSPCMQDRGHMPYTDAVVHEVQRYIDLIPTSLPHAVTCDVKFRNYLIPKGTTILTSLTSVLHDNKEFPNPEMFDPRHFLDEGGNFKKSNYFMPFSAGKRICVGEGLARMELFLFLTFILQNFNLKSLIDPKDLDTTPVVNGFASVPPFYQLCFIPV

[24] = biological target: Voltage-gated inwardly rectifying potassium channel KCNH2 (Homo sapiens, UniProt Q12809); test: Inhibition of human ERG expressed in CHO cells by patch clamp electrophysiology assay; type: cell-based
Sequence of Voltage-gated inwardly rectifying potassium channel KCNH2 (Q12809 whole entry): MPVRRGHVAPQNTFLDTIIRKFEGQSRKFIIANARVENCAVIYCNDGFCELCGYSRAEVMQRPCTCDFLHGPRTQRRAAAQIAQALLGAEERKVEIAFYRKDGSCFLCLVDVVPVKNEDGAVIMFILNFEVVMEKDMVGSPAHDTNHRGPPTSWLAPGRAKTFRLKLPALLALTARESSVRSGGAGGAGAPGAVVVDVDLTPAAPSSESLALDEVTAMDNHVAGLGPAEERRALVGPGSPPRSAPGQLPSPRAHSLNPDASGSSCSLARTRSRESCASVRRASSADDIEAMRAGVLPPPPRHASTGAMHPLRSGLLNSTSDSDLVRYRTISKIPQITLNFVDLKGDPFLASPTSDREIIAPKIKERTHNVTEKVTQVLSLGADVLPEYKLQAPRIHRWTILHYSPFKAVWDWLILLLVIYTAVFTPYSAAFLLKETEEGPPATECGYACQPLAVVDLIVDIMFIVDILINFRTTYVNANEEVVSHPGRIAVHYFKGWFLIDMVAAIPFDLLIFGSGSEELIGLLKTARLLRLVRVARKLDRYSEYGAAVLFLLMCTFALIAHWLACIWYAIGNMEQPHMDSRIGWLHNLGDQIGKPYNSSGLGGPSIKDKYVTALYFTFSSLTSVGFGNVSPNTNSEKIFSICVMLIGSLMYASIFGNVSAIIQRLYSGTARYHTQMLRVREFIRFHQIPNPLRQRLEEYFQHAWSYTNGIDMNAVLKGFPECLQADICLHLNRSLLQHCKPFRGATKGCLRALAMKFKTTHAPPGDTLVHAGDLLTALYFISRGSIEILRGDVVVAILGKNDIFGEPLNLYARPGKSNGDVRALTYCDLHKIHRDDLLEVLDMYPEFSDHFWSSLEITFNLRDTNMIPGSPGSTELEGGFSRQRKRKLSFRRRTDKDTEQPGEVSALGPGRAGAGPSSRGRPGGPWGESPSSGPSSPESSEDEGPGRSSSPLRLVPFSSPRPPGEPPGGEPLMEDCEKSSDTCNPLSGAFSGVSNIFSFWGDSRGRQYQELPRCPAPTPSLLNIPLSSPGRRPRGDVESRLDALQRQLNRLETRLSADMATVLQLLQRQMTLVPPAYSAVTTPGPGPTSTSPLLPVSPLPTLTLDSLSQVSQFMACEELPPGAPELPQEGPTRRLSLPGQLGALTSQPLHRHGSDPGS

[25] = system: Human immunodeficiency virus 1; test: Antiviral activity against ENV pseudotyped CCR5-tropic HIV1 subtype C 25711-2, clone 4; type: functional; details: Human immunodeficiency virus 1, subtype C 25711-2, clone 4
[26] = Metabolic stability in human liver microsomes assessed as compound remaining at 45 mins in presence of NADPH by LC-MS/MS analysis; type: ADME, microsome; details: read-out: Stability
[27] = Intrinsic clearance in human liver microsomes assessed per mg protein in presence of NADPH by LC-MS/MS analysis; type: ADME, microsome; details: read-out: CLH
[28] = Aqueous solubility of the compound at 1 to 100 uM in PBS at pH 7.4 after 2 hrs by turbidimetric analysis; type: physicochemical
How it was run: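 DMSO stocks diluted 1:100 into phosphate-buffered saline pH 7.4, giving 1, 3, 10, 30 and 100 µM final in 1% DMSO. Seven replicate wells per concentration, incubated 2 h at 37 °C, absorbance read at 620 nm. Solubility taken as the concentration giving absorbance above the 1% DMSO vehicle.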

[29] = Inhibition of CYP1A in human liver microsomes using ethoxyresorufin as substrate after 5 mins in presence of NADPH by LC-MS/MS analysis
[30] = system: Human immunodeficiency virus 1; test: Antiviral activity against HIV1 HXB2 pseudovirus infected in human TZM-bl cells assessed as inhibition of viral entry treated 8 hrs post infection measured after 48 hrs by luciferase reporter gene assay; type: functional, cell-based
How it was run: (§3)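 TZM-bl cells, 1 x 10^4/well, cultured overnight at 37 °C, then infected with HXB2 Env pseudovirus. Plates spun 30 min at 2090 g at 4 °C, then held 90 min at 37 °C. Unbound virus washed off with PBS and fresh medium added. Compounds given at 10-15 times their IC50 at set times after infection. Cells lysed at 48 h and luciferase read. Two independent experiments, each in triplicate.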

[31] = system: Human immunodeficiency virus 1; test: Antiviral activity against HIV1 HXB2 pseudovirus infected in human TZM-bl cells assessed as inhibition of viral entry treated 1 hr post infection measured after 48 hrs by luciferase reporter gene assay; type: functional, cell-based; how it was run: as §3
[32] = system: Human immunodeficiency virus 1; test: Antiviral activity against HIV1 HXB2 pseudovirus infected in human TZM-bl cells assessed as inhibition of viral entry treated 2 to 4 hrs post infection measured after 48 hrs by luciferase reporter gene assay; type: functional, cell-based; how it was run: as §3
[33] = system: Human immunodeficiency virus 1; test: Antiviral activity against X4 tropic HIV1 HXB2 infected in human TZM-bl cells pretreated with virus for 30 mins followed by 3 days incubation with cells by luciferase reporter gene based single cycle infection assay; type: functional, cell-based
How it was run: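 TZM-bl cells (1 x 10^4/well) were cultured overnight at 37 °C. HXB2-Env pseudovirus was preincubated 30 min with graded compound concentrations, then added to the cells for 3 days. Cells were washed and lysed, and luciferase was read. IC50 came from percent inhibition.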

SMILES: Cc1ccc(-c2ccc(C(=O)NC(CN)c3ncc(CO)s3)[nH]2)cc1F (stereo in doubt)
- IC50 [1]: 42900 nM
- IC50 [2]: 300 nM
- IC50 [3]: 490 nM
- IC50 [4]: 200 nM
- IC50 (Cytochrome P450 2C9): > 25000 nM
- CC50 (TZM): 38800 nM
- IC50 [5]: 620 nM
- IC50 (Cytochrome P450 3A4): > 25000 nM
- CC50 (MT2): 38000 nM
- IC50 [6]: 340 nM
- IC50 [7]: 500 nM
- IC50 [8]: 310 nM
- IC50 [9]: 220 nM
- IC50 (Cytochrome P450 2D6): > 25000 nM
- IC50 [10]: 400 nM
- IC50 [11]: 400 nM
- IC50 [12]: 220 nM
- IC50 [13]: 240 nM
- fraction unbound at 5 µM [14]: 0.04
- IC50 [15]: 280 nM
- IC50 [16]: 350 nM
- IC50 [17]: 8300 nM
- IC50 [18]: 400 nM
- Papp A→B at 10 µM [19]: 2.56 ×10⁻⁶ cm/s
- Papp B→A at 10 µM [20]: 19.5 ×10⁻⁶ cm/s
- IC50 [21]: 760 nM
- IC50 [22]: 7200 nM
- IC50 [23]: 550 nM
- IC50 (Cytochrome P450 2C19): > 25000 nM
- IC50 [24]: 9980 nM
- IC50 [25]: 300 nM
- remaining at […] [26]: 101%
- microsomal CLint [27]: < 10 µL/min/mg
- solubility kinetic at 2 h [28]: > 100 µM
- IC50 [29]: 8010 nM

SMILES: COc1cnc(-n2cnc(C)n2)c2[nH]cc(C(=O)C(=O)N3CCN(C(=O)c4ccccc4)CC3)c12
- Papp A→B at 10 µM [19]: 7.62 ×10⁻⁶ cm/s
- Papp B→A at 10 µM [20]: 37.4 ×10⁻⁶ cm/s
- solubility kinetic at 2 h [28]: > 100 µM
- IC50 [29]: > 25000 nM

SMILES: Cc1nnc(C(=O)NC(C)(C)c2nc(C(=O)NCc3ccc(F)cc3)c(O)c(=O)n2C)o1
- inhibition [30]: inactive

SMILES: c1cc(CN2CCCNCCNCCCNCC2)ccc1CN1CCCNCCNCCCNCC1
- inhibition [31]: Active
- inhibition [32]: inactive

SMILES: Cc1cc(-c2ccc(C(=O)NC(CCN)c3nc(C)c(CO)s3)[nH]2)ccc1F (stereo in doubt; 63B)
- CC50 (TZM): 38200 nM
- CC50 (MT2): 34700 nM
- IC50 [21]: 3000 nM
- IC50 [33]: 7800 nM
